Shown are actives, neighbours in structure and some others; about 6.4% of the full set was active somewhere.
PostGolgi ctrl = growth inhibition of yeast control strain, primary screen, counter-screen for post-Golgi transport modulator project; efflux-deficient yeast background strain, growth absorbance A615, 16 h; inhibition, % at 10 µM; 98,000 compounds, 5% hits
HIV Rev-RRE inh = HIV-1 Rev-RRE binding inhibitors, primary screen, biochemical, FRET, protein-RNA interaction | AID 704, 2007 | 97,000 compounds, 0.79% hits | Rev peptide-RRE RNA binding | inhibition, % at 8 µM;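 active = inhibition above the screen-wide mean plus 3 SD, cut at about 35% in these data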;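 also: 0% = median DMSO wells and 100% = median Neomycin B control wells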
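Test system: Cy5-tagged RRE RNA duplex with fluorescein-tagged Rev peptide | Read-out: % inhibition of FRET ratio versus controls | Probe or stimulus: Labelled Rev peptide | Incubation: 5 min RNA-compound premix plus 15 min binding step, 25 °C | Technique: FRET fluorescence readout | Benchmarks: DMSO low control, neomycin B high control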
EphB4 ephrin blk = EphB4-ephrin-B2 interaction antagonists, primary screen, biochemical, TNYL-RAW peptide probe, fluorescence polarization; EphB4 LBD / TNYL-RAW-Alexa532 peptide; inhibition, % at 7 µM; 97,000 compounds, 0.15% hits; Ephrin type-B receptor 4 (Homo sapiens), P54760;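 active = inhibition above the screen-wide mean inhibition plus 3 SD, cut at about 15% in these data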;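 also: 0% = DMSO wells and 100% = excess unlabeled TNYL-RAW peptide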
PLK1 kinase inh = human PLK1 kinase inhibitors, primary screen, biochemical, TR-FRET; Serine/threonine-protein kinase PLK1 (Homo sapiens), P53350; recombinant PLK1 kinase, TR-FRET peptide phosphorylation; inhibition, % at 10 µM; 97,000 compounds, 0.53% hits; AID 619, 2007;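 active = inhibition of 50% or more in the single-concentration screen; inactive = inhibition below 50%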;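 also: 0% = DMSO max control and 100% = H-89 dihydrochloride min control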
Target sequence (P53350 whole entry, looked up): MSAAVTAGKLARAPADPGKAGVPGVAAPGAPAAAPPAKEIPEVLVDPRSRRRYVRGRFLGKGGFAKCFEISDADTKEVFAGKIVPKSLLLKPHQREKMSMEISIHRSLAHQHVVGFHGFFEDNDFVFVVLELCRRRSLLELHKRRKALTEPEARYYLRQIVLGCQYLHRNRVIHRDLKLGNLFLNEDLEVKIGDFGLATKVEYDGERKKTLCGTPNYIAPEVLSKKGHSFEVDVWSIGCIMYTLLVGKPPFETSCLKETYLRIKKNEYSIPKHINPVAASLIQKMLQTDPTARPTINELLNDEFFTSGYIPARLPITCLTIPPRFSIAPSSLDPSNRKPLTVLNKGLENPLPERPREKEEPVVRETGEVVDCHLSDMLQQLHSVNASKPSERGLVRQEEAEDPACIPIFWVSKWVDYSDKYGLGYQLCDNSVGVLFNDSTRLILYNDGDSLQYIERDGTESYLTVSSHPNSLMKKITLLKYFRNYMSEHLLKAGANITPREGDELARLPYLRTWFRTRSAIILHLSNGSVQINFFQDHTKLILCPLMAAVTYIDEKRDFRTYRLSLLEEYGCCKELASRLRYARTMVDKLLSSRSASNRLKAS
PostGolgi yeast = phenotypic screen on post-Golgi transport, primary screen; post-Golgi transport phenotypic cell assay; AID 739, 2007; inhibition, % at 10 µM; 98,000 compounds, 0.9% hits;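 also: yeast cells grown in 1536-well plates; yeast grown about 18 h at 30C before absorbance read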
Plk1 PBD FP = Plk1 polo box domain binding inhibitors, primary screen, biochemical, fluorescence polarization. Serine/threonine-protein kinase PLK1 (Homo sapiens), P53350. Plk1 PBD phosphopeptide binding. inhibition, %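 (tested at about 20 µM)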. 97,000 compounds, 0.13% hits. AID 693, 2007; in the data active = inhibition above about 34%, passing the limit was not always enough
* = called active by the depositor; . = no result shown; [ ] = remark or other dose. Rule as the data show it, unless noted: active = inhibition above about 30%; inactive = the rest.

SMILES	PostGolgi ctrl	HIV Rev-RRE inh	EphB4 ephrin blk	PLK1 kinase inh	PostGolgi yeast	Plk1 PBD FP
Cc1nc2c(-c3ccc(F)cc3)c(C)nn2c(C)c1CCC(=O)N1CCN(c2ccccc2)CC1	18	-1	-6	-6	-3	11
Cc1ccnc2c(N3C(=O)C4C5c6ccccc6C(c6ccccc65)C4C3=O)cccc12 (centres undefined)	74*	3	-5	-9	69*	-13
Cc1ccccc1N1C(=O)C(Cl)=C(N2CCCCCC2)C1=O	40*	10	-2	-12	-3	-16
O=c1[nH]c2cc3c(cc2cc1CN(Cc1nnnn1CC1CCCO1)C1CCCC1)OCO3 (centres undefined)	2	4	-6	-8	4	-1
N/C(=N\OC(=O)C1CCCCC1)c1ccccn1	2	2	-9	-8	0	-6
Cc1ccnc(NC2(C(F)(F)F)N=C(c3ccccc3)NC2=O)c1 (centres undefined)	6	5	4	-12	5	25
Fc1ccccc1N1CCN(C(c2ccccn2)c2nnnn2C2CCCCC2)CC1 (centres undefined)	40*	8	-3	-7	5	-4
C/C(=C1/SC(N2CCCC2)=NC1=O)c1ccc(Br)cc1	33*	2	1	-6	-1	-11
Cn1c(SCC(=O)Nc2nc3c(s2)CCCC3)nnc1-c1ccccc1	9	7	1	-9	-6	-12
Nc1c(S(=O)(=O)c2cccs2)c2nc3ccccc3nc2n1/N=C/c1cccc(O)c1	10	3	5	-8	6	14
CCOC(=O)C1=C(C)NC(=O)C(C(N)=O)C1c1ccccc1 (centres undefined)	33*	6	0	-5	2	13
O=C(N/N=C\c1ccc(Sc2ccccn2)o1)c1cccc(F)c1	3	0	-1	6	13	-10
Cc1cccc(C2Nc3ccccc3C(=O)N2c2ccccc2)n1 (centres undefined)	7	1	-4	0	30*	-32
COCCOc1cc(Nc2nnc(C(F)(F)F)s2)c(Cl)cc1Cl	32*	14	1	-9	21	-3
Cc1ccc(NC2=NCC(=O)N2C2CCCC2)c(C)c1	.	2	0	-10	.	-9
CCCCN1CC(O)=C(c2nc3ccccc3[nH]2)C1=N	30*	6	1	-10	4	5
Cc1cc(C)c(S(=O)(=O)NCCn2c(C)cc3ccccc32)c(C)c1	44*	5	-6	-3	-3	6
COc1ccc(CCN2C(=O)c3ccncc3C2=O)cc1OC	-9	4	-2	-5	-6	-5
COc1cccc(CN2C(=O)C3CCCN3c3ccc(S(=O)(=O)N4CCOCC4)cc32)c1 (centres undefined)	2	6	4	-18	8	20
CCN(Cc1ccccc1)C(c1ccncc1)c1nnnn1C(C)(C)C (centres undefined)	40*	.	.	.	14	.
O=C(COc1ccccc1F)Nc1nnc(-c2ccncc2)s1	0	0	-3	54*	0	22
CCn1c(-c2cc3c(C(F)(F)F)nn(C)c3s2)n[nH]c1=S	41*	7	2	7	4	-38
O=C(NCc1ccc(Cl)cc1Cl)c1ccccn1	-2	1	-8	-14	0	-5
Cc1ccc(-c2nc3ccccn3c2NC(=O)c2ccco2)cc1	.	1	2	-10	.	10
COc1cccc(NC(=O)N(CCCN2CCOCC2)C(C)c2cc3ccccc3o2)c1 (centres undefined)	14	14	-4	-4	-2	5
SMILES	PostGolgi ctrl	HIV Rev-RRE inh	EphB4 ephrin blk	PLK1 kinase inh	PostGolgi yeast	Plk1 PBD FP
O=C1CCCc2c1[nH]c1ccccc21	6	12	16*	-4	2	-2
CC1CCC(n2c(=S)[nH]c3ccccc3c2=O)CC1 (centres undefined)	49*	1	-5	-6	3	-29
CN(C)CCCNC(=O)c1cc2c3ccccc3n(C)c2s1	0	-1	-1	-13	1	-27
Cc1ccccc1N1C(N)=NC(N)=NC1(C)C	10	9	4	-5	4	-14
Cc1noc(C)c1CSc1nc2sc(C)c(C)c2c(=O)n1-c1ccccc1	4	-1	-4	-14	-10	27
CCCCc1c(O)nc(SCC(=O)NCCc2ccc(OC)c(OC)c2)[nH]c1=O	3	2	-8	-11	-3	-3
Cc1ccc(S(=O)(=O)c2c(N)n(/N=C/c3ccco3)c3nc4ccccc4nc23)cc1	41*	-3	-10	5	9	-34
Cc1ccccc1-n1ncc2c(SCC(=O)NCc3cccs3)ncnc21	10	6	-3	-13	-20	-23
CCOC(=O)N1CCC(NC(=O)c2csc3c2CCCC3)CC1	28	0	-1	-11	-1	-14
OC(Cn1ccnc1)c1ccc(Cl)cc1Cl (centres undefined)	24	1	-8	-3	76*	8
CCOC(=O)CSc1cccc2cccnc12	-2	6	-2	-3	-11	-4
Cc1cc2c(c(=O)o1)C(C13C=CC(CC1)C3)C(C#N)=C(N)O2 (centres undefined)	-2	3	-7	-9	-1	17
O=C1C2=C(Nc3ccccc3SC2c2ccco2)c2ccccc21 (centres undefined)	72*	6	4	-10	12	-12
Cc1cccc(N/C=C/c2onc(C)c2[N+](=O)[O-])c1	13	95*[fluorescence artefact?]	6	-5	-4	-13
Cn1c(=O)c2c(nc(SCC(=O)NCc3ccc4c(c3)OCO4)n2Cc2ccc(Cl)cc2)n(C)c1=O	.	3	0	-4	.	4
CC(=O)c1ccc(OCC(O)COc2ccc(C(C)=O)cc2)cc1	-2	1	-6	-9	4	44
Cc1cc(=O)n2nc(N3CCCC3C(=O)NCCCN3CCCCC3)sc2n1 (centres undefined)	7	.	.	.	-3	.
N#Cc1c(-c2ccc(Cl)cc2Cl)nc2n(c1=O)CCS2	32*	13	-4	-36	-5	21
O=C(Cc1ccccc1)N[C@H](c1ccccc1)P(=O)(O)CO	27	3	-8	-7	-1	11
COc1ccccc1Nc1nc(N)nc(CSc2ncccn2)n1	32*	9	4	-11	-4	8
Cc1ccc2cc(CN(Cc3ccc(F)cc3)Cc3nnnn3C3CCCC3)c(=O)[nH]c2c1	41*	5	13	4	1	-19
CC(=O)c1ccc(NC(=O)Nc2ccccc2)cc1	-2	3	3	-2	11	2
O=C(Nc1ccccc1N1CCCCC1)c1cccs1	51*	10	-5	-3	2	-9
CCn1c2ccccc2c2cc(NC(=O)c3ccc(Br)o3)ccc21	28	76*	3	5	0	-15
CCNC(=O)CSc1ncnc2sccc12	1	18	4	-5	-2	-9
CC(C)(C)c1[nH]nc2c1C(Cc1ccccc1)C(C#N)=C(N)O2 (centres undefined)	40*	0	0	3	-7	14
